CTSL1 counter – cathepsin L1 inhibition, PFM18AAP counter-screen; 300,000 tested, 0.49% active; recombinant F. hepatica cathepsin L1, Z-Leu-Arg-MCA fluorescence; inhibition, % at 5.96 µM; AID 1906;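 active means inhibition above the mean of all tested compounds plus 3 SD, set per screening campaign, cut at about 17% in these data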;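 further: 0% = plate median of test compound wells and 100% = 1 µM Z-Phe-Ala-diazomethylketone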
PP5 inh – blocks human protein phosphatase 5 activity; P53041; purified PP5c, OMFP substrate fluorescence; inhibition, % at 6.7 µM; 320,000 tested, 0.18% active;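 active means inhibition above the campaign's mean inhibition across all tested compounds plus 3 SD, cut at about 9.5% in these data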;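 further: 0% = DMSO only and 100% = 100 µM cantharidin control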
UCH37 inh – inhibitors of human deubiquitinating enzyme UCH37; Q9Y5K5; purified proteasome/UCH37, Ub-AMC cleavage fluorescence; inhibition, % (no concentration beside the values); 330,000 tested, 0.33% active; AID 588478;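 active means mean inhibition over replicate wells above about 20%, limit read from the data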;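 further: 0% = compound-free wells with enzyme and 100% = wells lacking proteasome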
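Material: human UCH37 enzyme supplied as purified proteasome complex. Measure: % inhibition of Ub-AMC cleavage fluorescence. Medium: pH 7.4 Tris-HCl (50 mM) with ovalbumin, ATP-MgCl2, DTT. Times: 30 min preincubation with enzyme, 25 min cleavage at room temperature. Detection: AMC fluorescence intensity at 355/460 nm.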
PP1 counter – PP1-alpha (human) inhibition in PP5 counter-screen | P62136 | purified PP1alpha, OMFP fluorescence | inhibition, % at 6.7 µM | 320,000 tested, 0.9% active | AID 2235;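 active means inhibition above the mean inhibition of all tested compounds plus 3 SD, computed separately for each screening campaign, cut at about 15% in these data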
Target sequence (P62136 whole entry, looked up): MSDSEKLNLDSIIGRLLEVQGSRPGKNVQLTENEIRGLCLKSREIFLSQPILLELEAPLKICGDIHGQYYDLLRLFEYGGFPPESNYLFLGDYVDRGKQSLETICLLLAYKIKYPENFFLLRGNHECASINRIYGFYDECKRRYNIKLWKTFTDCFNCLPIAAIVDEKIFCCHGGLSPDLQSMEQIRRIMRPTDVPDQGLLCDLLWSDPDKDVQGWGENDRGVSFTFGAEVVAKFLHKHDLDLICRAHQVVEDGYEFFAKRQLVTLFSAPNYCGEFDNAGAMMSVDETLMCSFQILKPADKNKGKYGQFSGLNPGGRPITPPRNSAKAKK
PREPL inh – inhibitors of human prolyl oligopeptidase-like enzyme PREPL; Q4J6C6; AID 2751; recombinant PREPL, fluorescence polarization activity-based probe; 320,000 tested, 0.68% active; inhibition, % at 5.96 µM; in the data active means inhibition above about 43%;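 further: 0% = enzyme with DMSO and 100% = wells lacking enzyme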
UBC13 inh – blocks human UBC13 polyubiquitin chain formation | P61088 | TR-FRET | inhibition, % at 20 µM | 330,000 tested, 0.47% active | AID 485273; in the data active means inhibition above about 45%, passing the limit was not always enough
Target sequence (P61088 whole entry, looked up): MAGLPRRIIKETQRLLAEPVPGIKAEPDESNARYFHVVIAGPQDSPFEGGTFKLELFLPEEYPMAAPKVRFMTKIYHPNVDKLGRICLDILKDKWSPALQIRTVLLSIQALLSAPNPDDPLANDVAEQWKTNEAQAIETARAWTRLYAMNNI
* hit, by the source's call; i = inactive; x = not tested or not shown. Rows were chosen to be rich in hits. Some 2.3% of all compounds tested hit in one or more screens of this group.

SMILES | CTSL1 counter | PP5 inh | UCH37 inh | PP1 counter | PREPL inh | UBC13 inh
CCN1C(=O)c2cccc3c(NS(=O)(=O)c4ccc(NC(C)=O)cc4)ccc1c23 | 2 | 1 | 2 | -5 | 5 | -28
COc1ccc(CNc2nc3ccccc3n2CCN2CCCCC2)cc1 | -3 | -1 | 2 | -2 | 33 | -1
Cc1cc(NN=Cc2ccccc2F)nc(NCc2ccccc2)n1 | x | x | 4 | x | x | x
C#CCOCCOCCOCCNc1nc(N2CCN(C(=O)[C@H](CCCCN)n3cc(CCCC)nn3)CC2)nc(N2CCN(C(=O)[C@H](CCCCN)n3cc(CCCC)nn3)CC2)n1 | -5 | 0 | -1 | 3 | -7 | 8
CCc1cc(C(=O)NNC(=O)CCN2CCN(c3ccccc3)CC2)sc1C | -1 | 2 | -1 | -2 | 8 | -1
Oc1c(Cl)cc(Cl)cc1Sc1cc(Cl)cc(Cl)c1O | 1 | 9 | x | 40* | 48* | 3
Cc1ccc(S(=O)(=O)N2CCOCC2)cc1NC(=O)CSc1nc2ccccc2c(=O)n1Cc1ccccc1 | 2 | -1 | -1 | 4 | -9 | -3
CCOc1ccc(C=Nn2c(C)nnc2C)cc1OC | x | x | 4 | x | x | x
COc1ccc(CCCC(=O)NN=Cc2cccc(OC)c2O)cc1C | x | x | 0 | x | x | x
COc1cc2c(cc1OC)C1=C(C#N)CCC(=NS(=O)(=O)c3ccccc3)N1CC2 | x | x | 9 | x | x | x
CCN(CC)c1ccc(/C=C(\C#N)C(=O)NCc2ccco2)cc1 | 23* | 5 | 1 | 1 | 6 | x
CN(CCNC(=O)c1ccc(C=NO)nc1)Cc1ccccc1 | x | x | 2 | x | x | x
CCOC(=O)C1CCN(C2=C(NS(=O)(=O)c3ccc(Br)cc3)C(=O)c3ccccc3C2=O)CC1 | 4 | 4 | 23* | 6 | 15 | -87
COc1ccc(C2/C(=C(/O)c3ccc4c(c3)CC(C)O4)C(=O)C(=O)N2CCCN2CCOCC2)cc1 (stereo not given) | -2 | 3 | 21* | 3 | -3 | -3
O=C(NN1C(=O)/C(=C/c2ccc(O)c(O)c2)SC1=S)c1ccccc1 | 34* | 4 | x | 6 | -46 | -98
CCOC(=O)c1oc2ccccc2c1NC(=O)CCl | 33* | -3 | -5 | -4 | 0 | 7
O=C1NNC(c2ccccc2)=N/C1=C\c1ccccc1 | -4 | 0 | 23* | -1 | 1 | -5
CCC(=NNC(=O)c1nnn(-c2nonc2N)c1CN(C)c1ccccc1)c1ccccc1 | x | x | 4 | x | x | x
COc1cc(C=NO)cc(Br)c1OCc1ccc(Cl)cc1 | x | x | 0 | x | x | x
CCCCN1C(N)=NC[C@@H]1C(C)O (stereo not given in full) | -2 | 1 | -4 | -3 | -2 | -1
Oc1[nH]c2ccccc2c1N=NC(=S)N1CCOCC1 | 2 | -2 | x | 2 | -4 | 11
CCc1ccc(N2CC(C(=O)NN=Cc3cccc([N+](=O)[O-])c3)CC2=O)cc1 (stereo not given) | x | x | 3 | x | x | x
COC(=O)c1cccc2c1NC(=O)C2=O | 17* | 0 | 13 | -4 | 4 | -9
COc1cc(-c2nc3cnccn3c2NC(C)(C)CC(C)(C)C)ccc1O | 4 | 1 | -105 | 6 | 4 | 4
N#Cc1c(NC(=O)c2ccccc2Cl)n(Cc2ccccc2)c2nc3ccccc3nc12 | 2 | 6 | x | 22* | 12 | x
SMILES | CTSL1 counter | PP5 inh | UCH37 inh | PP1 counter | PREPL inh | UBC13 inh
O=C(NN=Cc1ccc2c(c1)OCO2)c1cccc2ccccc12 | x | x | 2 | x | x | x
CCOC(=O)c1c(S(=O)(=O)NCC2CCN(Cc3cccc(F)c3)CC2)c(C)n(C)c1C | 44* | 1 | 5 | 5 | 4 | -5
Cc1ccc(C=NNC(=O)Cc2cccn2C)s1 | x | x | 4 | x | x | x
CCN1/C(=C/c2ccc3cccc(C)c3[n+]2CC)Sc2ccccc21 | -2 | 5 | 13 | 5 | 60* | i
Cc1ccc(C)c(N=Nc2ccc(O)c3ncccc23)c1 | 2 | 1 | 5 | 3 | 4 | -150
COC(=O)c1ccccc1NC1=C/C(=N\S(=O)(=O)c2ccc(C(=O)O)cc2)c2ccccc2C1=O | 47* | 9 | 90* | 5 | 22 | -128
CCOc1ccc(N=Nc2c(=O)[nH]n3c(C)cc(C)nc23)cc1 | -5 | 0 | 25* | 5 | -4 | -298
Cc1ccc(S(=O)(=O)N2CCC(c3nc4c(nnn4Cc4ccccc4)c(=O)[nH]3)CC2)cc1 | 8 | -3 | 1 | 16* | 5 | 0
CC(=NNc1nc2c(s1)CCCC2)c1ccc(Cl)cc1 | x | x | -3 | x | x | x
CNC(=O)C1(C(F)(F)F)C/C(=C\CCO)CCCO1 (stereo not given) | 18* | 2 | 2 | 4 | 16 | 11
Cc1ccc2nc(C)c(C(=O)NN=Cc3cccc([N+](=O)[O-])c3)cc2c1 | x | x | 3 | x | x | x
CCN1CCN(CCCNC(=O)C2CCCN(c3nnc(-n4cccc4)s3)C2)CC1 (stereo not given) | -5 | 0 | 23* | -1 | -32 | 10
N#CC1=C(N)C(C#N)(C#N)[C@H](c2ccncc2)[C@H]2CN(C(=O)OCc3ccccc3)CC=C12 | 19* | 6 | -33 | 1 | 32 | 8
Cc1ccc(-n2c(SCC(=O)Nc3ccc4c5c(cccc35)CC4)nc(O)c(C)c2=O)cc1 | 1 | 5 | 6 | 6 | 2 | -10
Cc1cc2c(cc1C)C(=NNC(=O)c1ccccn1)CCC2 | x | x | 1 | x | x | x
CC(C)OC(=O)CSc1nnc(-c2ccc(Cl)cc2Cl)o1 | 21* | 1 | -9 | 0 | 4 | 8
COc1ccc(NC(=O)CSCCc2ccccn2)cc1OC | 1 | 0 | 0 | 1 | 12 | 3
CC(C)c1cc(=O)oc2c3c4c(cc12)CCCN4CCC3 | 4 | 2 | i | 4 | 34 | -5
CC(=O)N/N=C/c1cc([N+](=O)[O-])ccc1OCCOc1ccccc1 | 1 | 1 | x | 1 | 17 | 25
CCOc1cc(N2CCOCC2)c(OCC)cc1NC(=O)CN1CCCC(C)C1 (stereo not given) | 45* | 2 | 3 | -2 | 10 | 6
CC(C)C[C@H](NC(=O)C1CC(=O)N(c2ccc3c(c2)OCO3)C1)C(=O)NCc1ccco1 (stereo not given in full) | 27* | 1 | 4 | 9 | 4 | -1
COc1ccc(/C=C2\SC(=S)N(CCC(=O)N(CCO)c3ccccc3)C2=O)cc1OC | 2 | 0 | 8 | -1 | 11 | -7
CC(C)c1onc(C(=O)NCc2ccc(Cl)cc2)c1[N+](=O)[O-] | 3 | 0 | 4 | -2 | 0 | 3
N#Cc1c(N2CCOCC2)nc(-c2ccco2)c2c1CCCC2 | 42* | 3 | -135 | 1 | 12 | 7
CC1(C)S[C@@H]2[C@H](NC(=O)COc3ccccc3)C(=O)N2C1C(=O)OCc1cc2ccccc2n1S(=O)(=O)c1ccccc1 (stereo not given in full) | 1 | 1 | x | 25* | -26 | x
O=C(COC(=O)[C@H](Cc1ccccc1)N1C(=O)c2ccccc2C1=O)Nc1ccc2c(c1)OCO2 | 23* | 3 | 5 | 0 | 12 | -1
COc1cc2ccccc2cc1C(=O)Nc1ccc(Cc2ccncc2)cc1 | 1 | 6 | 1 | 16* | 0 | 1
